From ChEMBL document CHEMBL1154720, “Synthesis and biological evaluation of novel 4-hydroxybenzaldehyde derivatives as tyrosinase inhibitors” (Eur J Med Chem, 2010)

Legend:
[1] = molecular target: T1, Tyrosinase (Agaricus bisporus, UniProt O42713); experiment: Inhibition of mashroom tyrosinase assessed as oxidation of L-DOPA by spectrophotometry
T1 sequence (O42713 whole entry): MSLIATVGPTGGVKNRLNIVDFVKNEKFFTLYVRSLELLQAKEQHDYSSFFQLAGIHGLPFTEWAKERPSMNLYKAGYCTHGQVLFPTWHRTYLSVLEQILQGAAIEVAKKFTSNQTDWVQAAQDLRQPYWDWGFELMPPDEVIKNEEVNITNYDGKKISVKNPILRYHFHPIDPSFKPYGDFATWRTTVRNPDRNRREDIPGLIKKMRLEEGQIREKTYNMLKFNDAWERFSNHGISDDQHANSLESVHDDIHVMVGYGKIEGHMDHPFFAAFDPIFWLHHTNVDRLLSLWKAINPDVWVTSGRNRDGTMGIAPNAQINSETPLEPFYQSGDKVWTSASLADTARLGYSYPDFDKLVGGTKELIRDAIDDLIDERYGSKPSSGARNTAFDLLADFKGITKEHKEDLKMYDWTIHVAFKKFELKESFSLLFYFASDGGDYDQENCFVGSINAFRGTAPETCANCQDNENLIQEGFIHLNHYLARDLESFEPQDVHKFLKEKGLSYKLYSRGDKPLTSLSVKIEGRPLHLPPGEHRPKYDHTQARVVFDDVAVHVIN
Outline: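 Mushroom tyrosinase diphenolase activity with L-DOPA as substrate. Compounds dissolved in DMSO and diluted with phosphate buffer pH 6.8, final DMSO 2.0%. Thirty units of enzyme pre-incubated with compound in 50 mM phosphate buffer (pH 6.8) for 10 min at 25 °C. Triplicate per concentration. IC50 interpolated from log concentration–inhibition curves (at least eight points), mean of three experiments.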

[2] = molecular target: T1, Tyrosinase; experiment: Inhibition of mushroom tyrosinase assessed as oxidation of L-DOPA by Lineweaver-Burke plot analysis
Outline: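 Kinetics use the same pre-incubation (10 min, 25 °C, 50 mM phosphate pH 6.8) and measurement time as the IC50 assay, with three inhibitor concentrations per compound including zero and L-DOPA varied. Initial velocity taken from absorbance change over time. Lineweaver–Burk plots were drawn, and KI was obtained from a secondary plot of intercept versus inhibitor concentration.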

[3] = tested on: Mus musculus; experiment: Toxicity in mouse at 1600 mg/kg/day, po measured for 20 days; type: organism-based; parameters: route oral; details: in vivo, 480 h
Outline: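 Ten specific-pathogen-free mice, 4 weeks old, acclimated for one week at 20 ± 2 °C and 50 ± 10% relative humidity, weighing 20 ± 2 g. Mice were fasted 4 h, then given a single oral gavage in carboxymethyl cellulose (10 ml/kg; dosing solution 160 mg/ml). Vehicle served as negative control. Clinical signs and mortality were followed 20 days, then organs were examined at autopsy.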

IC50 [1] [µM] | Ki [2] [µM] | SMILES | Activity [3]
170 | 117 | COC(=O)CNC(=O)COc1ccc(C=O)cc1 | 
460 |  | CCC(C)C(NC(=O)COc1ccc(C=O)cc1)C(=O)OC (stereo not drawn) | 
110 | 54 | COC(=O)C(Cc1c[nH]c2ccccc12)NC(=O)COc1ccc(C=O)cc1 (stereo not drawn) | 
220 |  | COC(=O)C(Cc1ccc(O)cc1)NC(=O)COc1ccc(C=O)cc1 (stereo not drawn) | 
160 | 125 | COC(=O)C(C)NC(=O)COc1ccc(C=O)cc1 (stereo not drawn) | 
400 |  | COC(=O)C(CCSC)NC(=O)COc1ccc(C=O)cc1 (stereo not drawn) | 
760 |  | COC(=O)C1CCCN1C(=O)COc1ccc(C=O)cc1 (stereo not drawn) | 
480 |  | COC(=O)C(Cc1ccccc1)NC(=O)COc1ccc(C=O)cc1 (stereo not drawn) | 
1650 |  | COC(=O)C(CC(C)C)NC(=O)COc1ccc(C=O)cc1 (stereo not drawn) | 
620 |  | O=Cc1ccc(OCCOC(=O)CCC(=O)O)cc1 | 
590 |  | O=Cc1ccc(OCC2CO2)cc1 (stereo not drawn) | 
270 |  | O=Cc1ccc(OCOC(CO)CO)cc1 | 
750 |  | COCC(O)COc1ccc(C=O)cc1 (stereo not drawn) | 
370 |  | O=Cc1ccc(OCOCCO)cc1 | 
2550 |  | O=Cc1ccc(OCCO)cc1 | 
820 |  | O=Cc1ccc(OCCOP(=O)(O)O)cc1 | 
900 |  | COCCOCCOc1ccc(C=O)cc1 | 
3260 |  | CCCCOCCOc1ccc(C=O)cc1 | 
620 |  | COCCCCOc1ccc(C=O)cc1 | 
1260 |  | O=Cc1ccc(OCC(O)CO)cc1 (stereo not drawn) | 
660 |  | COCCOc1ccc(C=O)cc1 | 

SMILES | IC50 [1] [µM] | Ki [2] [µM] | Activity [3]
COP(=O)(OC)OCCOc1ccc(C=O)cc1 | 59 | 36.8 | Non-toxic
CCOP(=O)(OCC)OCCOc1ccc(C=O)cc1 | 550 |  | 
